{"source": "paper PMC5598404", "about": "(Toxicology Reports, 2015)", "key": {"[1]": {"system": "human breast cancer Sk-Br-3 cells", "assay": "CytoTox 96 Non-Radioactive Cytotoxicity Assay, breast cancer Sk-Br-3 cells", "type": "cell-based", "summary_of_the_method": "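Sk-Br-3 cells (ATCC) were kept in ATCC-formulated medium under 5% CO2 at 37 °C, plated at 10,000 cells/well and grown to 70–80% confluence. They were then exposed for 24 h or 48 h to test compounds from DMSO stocks at 400, 200, 100, 50 and 25 μg/mL. Cells given 2% DMSO (final) were the negative control. Cytotoxicity was read by CytoTox 96 kit in three independent experiments, each run in triplicate.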"}, "[2]": {"system": "human breast cancer MCF7 cells", "assay": "CytoTox 96 Non-Radioactive Cytotoxicity Assay, breast cancer MCF7 cells", "type": "cell-based", "details": "MCF7, 12.5-200 μg/mL, 24 h and 48 h", "summary_of_the_method": "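MCF7 cells from ATCC, grown in ATCC-formulated medium at 37 °C and 5% CO2. Seeded at 10,000 cells/well and grown to 70–80% confluence. Test compounds (DMSO stocks) were added at 200, 100, 50, 25 and 12.5 μg/mL (≈ μM, MW ~1000) for 24 h and 48 h. Negative control was 2% final DMSO. Read by CytoTox 96 kit; three independent experiments, each in triplicate.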"}, "[3]": {"details": "contain methionine sulfoxide in their ring; cited from earlier work"}}, "data": [{"substance": "NαC-[Met-Leu-Val-Phe-Pro-Leu-Phe-Ile] (head to tail) [[MetO]-LOB1, [1-8-NαC],[1-Rs,Ss-MetO]-linusorb-B1]", "values": [{"measurement": "Cytotoxicity towards Sk-Br-3 cells, 24 h, 400 μg/mL", "setting": "[1]; Sk-Br-3, 24 h exposure, 400 μg/mL, three independent experiments in triplicate", "value": 28, "unit": "%"}, {"measurement": "Concentration dependence of cytotoxicity towards Sk-Br-3 cells", "setting": "[1]; Sk-Br-3, 24 h exposure, 25-400 μg/mL", "value": "only showed cytotoxicity at 400 μg/mL"}, {"measurement": "Cytotoxicity towards Sk-Br-3 cells, 48 h, 400 μg/mL", "setting": "[1]; Sk-Br-3, 48 h exposure, 400 μg/mL, three independent experiments in triplicate", "value": "maintained their respective cytotoxicity"}, {"measurement": "Effect on MCF7 cells (in words)", "setting": "[2]", "value": "small cytoprotective effects"}, {"measurement": "Relative hydrophobicity of methionine sulfoxide LOBs", "setting": "[3]", "value": "less hydrophobic than their methionine containing counterparts"}]}]}
